The source made the active and inactive calls. No cut-off for these calls is given here.

The inhibition is the percentage by which the read-out fell short of the control.

Data set [1] has as its system Influenza A virus. The data set can be described thus: Antiviral activity against Influenza virus A/Puerto Rico/8/34 H1N1 infected in dog MDCK cells at 20 ug/mL incubated for 6 hrs post-infection followed by compound washout measured after 24 hrs by hemagglutininating unit assay relative to control. The data set is classed as functional, A/Puerto Rico/8/1934(H1N1). In a few lines:
(§1)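 Compound added to PR8-infected MDCK cells immediately after virus challenge, then removed at 2, 4, 6, 8 or 24 h p.i. Supernatant virus yield was measured by HAU at 24 h p.i. and expressed as a percentage of DMSO-treated control infected cells. Means of two experiments, each in duplicate.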

For data set [2], the system named is Influenza A virus. Nature of the data set: Antiviral activity against Influenza virus A/Puerto Rico/8/34 H1N1 infected in dog MDCK cells assessed as reduction in matrix protein 1 expression at 20 ug/mL after 24 hrs by immunoblotting analysis relative to control. The format is functional, A/Puerto Rico/8/1934(H1N1). On the set-up: scale not given: the % may be the effect or the level left. In a few lines:
(§2)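 PR8-infected MDCK cells, untreated or treated, were lysed at 24 h. Homogenates were run on 12% gels under reducing conditions, blotted to nitrocellulose and probed with goat polyclonal anti-influenza antibodies. Densitometry was expressed as the ratio of each viral protein to actin, relative to untreated infected cells.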
Background: In western blotting, separated proteins are transferred to a membrane and probed.

Data set [3] concerns Influenza A virus. Nature of the data set: Antiviral activity against Influenza virus A/Puerto Rico/8/34 H1N1 infected in dog MDCK cells at 20 ug/mL incubated for 2 hrs post-infection followed by compound washout measured after 24 hrs by hemagglutininating unit assay. Conditions: A/Puerto Rico/8/1934(H1N1). The data set is classed as functional, organism-based. In a few lines:
as §1

Data set [4] deals with Influenza A virus. The data set can be described thus: Antiviral activity against Influenza virus A/Puerto Rico/8/34 H1N1 infected in dog MDCK cells assessed as reduction in hemagglutininin expression at 20 ug/mL after 24 hrs by immunoblotting analysis relative to control. The format is functional, A/Puerto Rico/8/1934(H1N1). More on the design: scale not given: the % may be the effect or the level left. In a few lines:
as §2

The test system of data set [5] is MDCK. The data set can be described thus: Cytotoxicity against dog MDCK cells assessed as morphological alterations at 40 ug/mL incubated for 24 hrs followed by compound wash out measured after 24 hrs by microscopic analysis. The format is cell-based, Canis lupus familiaris. In a few lines:
(§3)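 Confluent MDCK monolayers plated at 2×10^5/ml were treated after 24 h with compound at 5–40 μg/ml and incubated a further 24 h. Assessed by microscopic examination of morphology, Trypan blue exclusion for viability, and cell counts for multiplication rate.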

Data set [6] concerns MDCK. Nature of the data set: Restoration of GSH level in dog MDCK cells infected with Influenza virus A/Puerto Rico/8/34 H1N1 measured at 24 hrs post-infection by DTNB-based colometric assay. Conditions: Canis lupus familiaris. The format is functional, cell-based. In a few lines: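 MDCK cells, infected or mock-infected and treated, were assayed for intracellular GSH and GSSG with a glutathione assay kit at 24 h p.i. Results are in nmol per mg protein, as the mean of two experiments each in duplicate, compared against mock-infected cells.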

In data set [7] the test system is Influenza A virus. The data set can be described thus: Antiviral activity against Influenza virus A/Puerto Rico/8/34 H1N1 infected in dog MDCK cells at 20 ug/mL incubated for 24 hrs post-infection followed by compound washout measured after 24 hrs by hemagglutininating unit assay relative to control. The format is functional, A/Puerto Rico/8/1934(H1N1). In a few lines: as §1

For data set [8], the system named is Influenza A virus. The data set can be described thus: Antiviral activity against Influenza virus A/Puerto Rico/8/34 H1N1 infected in dog MDCK cells at 20 ug/mL incubated for 8 hrs post-infection followed by compound washout measured after 24 hrs by hemagglutininating unit assay relative to control. The format is functional, A/Puerto Rico/8/1934(H1N1). In a few lines:
as §1

Data set [9] has as its system Influenza A virus. The data set can be described thus: Antiviral activity against Influenza virus A/Puerto Rico/8/34 H1N1 infected in dog MDCK cells assessed as reduction in nucleoprotein expression at 20 ug/mL after 24 hrs by immunoblotting analysis relative to control. The format is functional, organism-based. The conditions noted are these: A/Puerto Rico/8/1934(H1N1). In a few lines: as §2

The test system of data set [10] is Influenza A virus. The data set can be described thus: Antiviral activity against Influenza virus A/Puerto Rico/8/34 H1N1 infected in dog MDCK cells at 20 ug/mL incubated for 4 hrs post-infection followed by compound washout measured after 24 hrs by hemagglutininating unit assay. Conditions: A/Puerto Rico/8/1934(H1N1). The data set is classed as functional, organism-based. In a few lines:
as §1

For data set [11], the system named is Influenza A virus. Nature of the data set: Antiviral activity against Influenza virus A/Puerto Rico/8/34 H1N1 infected in dog MDCK cells assessed as reduction in neuraminidase expression at 20 ug/mL after 24 hrs by immunoblotting analysis relative to control. The format is functional, A/Puerto Rico/8/1934(H1N1). More on the design: scale not given: the % may be the effect or the level left. In a few lines:
as §2

Data set [12] concerns Influenza A virus. The data set can be described thus: Antiviral activity against Influenza virus A/Puerto Rico/8/34 H1N1 infected in dog MDCK cells at 10 ug/mL incubated for 24 hrs post-infection followed by compound washout measured after 24 hrs by hemagglutininating unit assay relative to control. The format is functional, A/Puerto Rico/8/1934(H1N1). In a few lines:
as §1

Data set [13] deals with Influenza A virus. The data set can be described thus: Antiviral activity against Influenza virus A/Puerto Rico/8/34 H1N1 infected in dog MDCK cells assessed as inhibition of viral replication at 10 ug/mL incubated at 1 hr post-infection measured after 24 hrs by hemagglutininating unit assay relative to control. The format is functional. The conditions noted are these: A/Puerto Rico/8/1934(H1N1). In a few lines:
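MDCK cells infected with PR8; 1 h after adsorption they were washed, and compound (5–20 μg/ml) or DMSO was added and kept on throughout. Virus released into the supernatant was titrated by HAU assay 24 h p.i. Yield is a percentage of control infected cells given 0.02% DMSO. Means of four experiments, each in duplicate.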

The test system of data set [14] is Influenza A virus. Nature of the data set: Antiviral activity against Influenza virus A/Puerto Rico/8/34 H1N1 infected in dog MDCK cells at 10 ug/mL incubated for 2 hrs post-infection followed by compound washout measured after 24 hrs by hemagglutininating unit assay. The data set is classed as functional, organism-based. The conditions noted are these: A/Puerto Rico/8/1934(H1N1). In a few lines:
as §1

Data set [15] has as its system MDCK. Nature of the data set: Inhibition of PKC/p38MAPK-mediated nuclear-cytoplasmic viral nucleoprotein export in dog MDCK cells infected with Influenza virus A/Puerto Rico/8/34 H1N1 measured at 8 hrs post-infection by inmmunofluorescence. The data set is classed as cell-based. The conditions noted are these: Canis lupus familiaris. In a few lines: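 MDCK cells were infected with PR8 at 1 M.O.I. for single-cycle replication. At 8 h p.i. cells were fixed, permeabilized and stained with DAPI, then with anti-NP primary and FITC-conjugated secondary antibody. NP localization was assessed by fluorescence microscopy.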

Data set [16] relates to Influenza A virus. The data set can be described thus: Antiviral activity against Influenza virus A/Puerto Rico/8/34 H1N1 infected in dog MDCK cells at 10 ug/mL incubated for 8 hrs post-infection followed by compound washout measured after 24 hrs by hemagglutininating unit assay relative to control. The format is functional, A/Puerto Rico/8/1934(H1N1). In a few lines:
as §1

For data set [17], the system named is Influenza A virus. The data set can be described thus: Antiviral activity against Influenza virus A/Puerto Rico/8/34 H1N1 infected in dog MDCK cells assessed as reduction in matrix protein 1 expression at 10 ug/mL after 24 hrs by immunoblotting analysis relative to control. The format is functional, organism-based. The conditions noted are these: A/Puerto Rico/8/1934(H1N1). In a few lines: as §2

Data set [18] relates to Influenza A virus. Nature of the data set: Antiviral activity against Influenza virus A/Puerto Rico/8/34 H1N1 infected in dog MDCK cells assessed as reduction in nucleoprotein expression at 10 ug/mL after 24 hrs by immunoblotting analysis relative to control. The data set is classed as functional, organism-based. Conditions: A/Puerto Rico/8/1934(H1N1). In a few lines: as §2

Data set [19] deals with MDCK. The data set can be described thus: Cytotoxicity against dog MDCK cells assessed as morphological alterations at 20 to 40 ug/mL incubated for 24 hrs followed by compound wash out measured after 24 hrs by microscopic analysis. The format is cell-based, Canis lupus familiaris. In a few lines:
as §3

In data set [20] the test system is Influenza A virus. Nature of the data set: Antiviral activity against Influenza virus A/Puerto Rico/8/34 H1N1 infected in dog MDCK cells assessed as reduction in hemagglutininin expression at 10 ug/mL after 24 hrs by immunoblotting analysis relative to control. The format is functional, organism-based. The conditions noted are these: A/Puerto Rico/8/1934(H1N1). In a few lines: as §2

In data set [21] the test system is Influenza A virus. Nature of the data set: Antiviral activity against Influenza virus A/Puerto Rico/8/34 H1N1 infected in dog MDCK cells assessed as reduction in neuraminidase expression at 10 ug/mL after 24 hrs by immunoblotting analysis relative to control. The data set is classed as functional, A/Puerto Rico/8/1934(H1N1). More on the design: scale not given: the % may be the effect or the level left. In a few lines:
as §2

Data set [22] relates to Influenza A virus. The data set can be described thus: Antiviral activity against Influenza virus A/Puerto Rico/8/34 H1N1 infected in dog MDCK cells at 10 ug/mL incubated for 6 hrs post-infection followed by compound washout measured after 24 hrs by hemagglutininating unit assay relative to control. The data set is classed as functional, A/Puerto Rico/8/1934(H1N1). In a few lines:
as §1

Data set [23] concerns Influenza A virus. The data set can be described thus: Antiviral activity against Influenza virus A/Puerto Rico/8/34 H1N1 infected in dog MDCK cells at 10 ug/mL incubated for 4 hrs post-infection followed by compound washout measured after 24 hrs by hemagglutininating unit assay. The format is functional, organism-based. The conditions noted are these: A/Puerto Rico/8/1934(H1N1). In a few lines:
as §1

With `O=C1/C(=C/c2ccc(O)c(O)c2)COC/C1=C\c1ccc(O)c(O)c1`, the Activity in the data set with Influenza A virus [1] is reported as 30%; in the data set on Influenza A virus [2] it was 62%; in the data set on Influenza A virus [4], 25%; in the data set on MDCK [5], “Toxic”; in the data set with Influenza A virus [7], 75%; in the data set with Influenza A virus [8] it was 55%. Besides, the Activity with Influenza A virus [11] was 56%. Moreover, the outcome with Influenza A virus [3] and with Influenza A virus [10] was inactive. Also, the outcome in the data set with MDCK [6] and in the data set on Influenza A virus [9] was Active.
For `O=C(/C=C/c1ccc(O)cc1)c1ccc(O)cc1O` [ISOLIQUIRITIGENIN], the Activity in the data set with Influenza A virus [12] is 75%; in the data set with Influenza A virus [16], 55%; in the data set on MDCK [19], “Toxic”; in the data set with Influenza A virus [21], 42%; in the data set with Influenza A virus [22], 30%. The inhibition at 10 µg/mL in the data set with Influenza A virus [13] amounted to 75%. The outcome with Influenza A virus [14], in the data set with Influenza A virus [17], in the data set on Influenza A virus [18], with Influenza A virus [20] and in the data set on Influenza A virus [23] was inactive. In addition, the inhibition entry in the data set on MDCK [15] was “Active”. Besides, the outcome in the data set on MDCK [6] was Active.

The values are drawn from ChEMBL document CHEMBL2146419, “Effects of polyphenol compounds on influenza A virus replication and definition of their mechanism of action” (Bioorg Med Chem, 2012).
